A word on the GI50: it is the concentration that inhibits growth by half. What is called IC50 is the midpoint of a concentration-inhibition curve. Usually Ki stands for a measure of affinity in units of concentration, obtained from inhibition or displacement. Read a low Ki as tighter binding.

Data set [1] deals with T1, Broad substrate specificity ATP-binding cassette transporter ABCG2 (Homo sapiens, UniProt Q9UNQ0).
T1 sequence (Q9UNQ0 whole entry): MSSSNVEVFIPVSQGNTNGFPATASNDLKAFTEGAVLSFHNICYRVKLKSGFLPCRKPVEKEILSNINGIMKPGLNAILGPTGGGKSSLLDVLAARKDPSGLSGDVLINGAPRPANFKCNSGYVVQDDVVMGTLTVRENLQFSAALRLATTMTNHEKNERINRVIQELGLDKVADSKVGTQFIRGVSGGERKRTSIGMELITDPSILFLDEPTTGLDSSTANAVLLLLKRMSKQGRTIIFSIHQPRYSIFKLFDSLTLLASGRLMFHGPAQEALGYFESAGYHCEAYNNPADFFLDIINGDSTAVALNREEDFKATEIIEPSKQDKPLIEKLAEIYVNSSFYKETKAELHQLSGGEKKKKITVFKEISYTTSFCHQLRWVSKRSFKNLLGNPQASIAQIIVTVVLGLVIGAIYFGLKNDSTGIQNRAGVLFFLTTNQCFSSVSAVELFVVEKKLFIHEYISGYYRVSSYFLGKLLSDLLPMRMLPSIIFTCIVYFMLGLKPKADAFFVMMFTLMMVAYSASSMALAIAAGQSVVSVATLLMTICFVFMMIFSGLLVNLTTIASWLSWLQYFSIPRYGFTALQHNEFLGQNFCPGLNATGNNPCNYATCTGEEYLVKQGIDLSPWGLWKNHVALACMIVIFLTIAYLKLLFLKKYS
Nature of the data set: Mixed type inhibition of recombinant human GFP-fused ABCG2 expressed in MDCK2 cells preincubated for 30 mins followed by varying levels of Hoechst 33342 addition measured immediately at 60 sec time interval for 120 mins by Cornish-Bowden plot analysis. The class given is cell-based. As to conditions: 2 h; call rule not given here. Summed up:
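Kinetics were run with Hoechst 33342 as the fluorescent ABCG2 substrate at varying levels, combined with several modulator concentrations. Data were analysed by double-reciprocal Lineweaver-Burk, half-reciprocal Hanes-Woolf and Cornish-Bowden direct linear plots. Changes in Vmax and KM with modulator concentration defined the mode: competitive, non-competitive or mixed type.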

A short description of data set [2]: Therapeutic index, ratio of GI50 for ABCG2 over-expressing MDCK2 cells to IC50 for recombinant human GFP-fused ABCG2 expressed in MDCK2 cells. The class given is cell-based.
Data set [3] in a line: Cytotoxicity against ABCG2 over-expressing MDCK2 cells assessed as cell growth inhibition after 72 hrs by MTT assay. The class given is ADME, cell-based, Canis lupus familiaris, MDCK-II. As to conditions: dog. On the technique in general: Formazan colour is commonly taken as a measure of viable cells.
For data set [4], the target named is T1, Broad substrate specificity ATP-binding cassette transporter ABCG2. Kind of data set: Inhibition of recombinant human GFP-fused ABCG2 expressed in MDCK2 cells assessed as reduction in Hoechst 33342 efflux preincubated for 30 mins followed by Hoechst 33342 addition measured immediately at 60 sec time interval for 120 mins by fluorescence assay. Type of data set: cell-based. Summed up:
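Hoechst 33342 accumulation assay: the dye is an ABCG2 substrate whose fluorescence rises when bound to DNA or embedded in membrane. Intracellular accumulation serves as the read-out of transporter inhibition.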

For data set [5] the target is unchanged. Kind of data set: Inhibition of ABCG2 (unknown origin) ATPase activity expressed in baculovirus infected high five cell membranes by ascorbic acid/ammonia molybdate reaction-based colorimetric analysis. The method in brief: (§1)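 Colorimetric ATPase assay of ABCG2 membranes; activity expressed relative to control. Where data were biphasic, a combined increasing plus decreasing logistic equation with the Hill coefficient fixed at one was fitted, giving an activating and an inactivating K.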

Data set [6] addresses T2, ABCG2 (Homo sapiens, UniProt Q9UNQ0).
T2 sequence (Q9UNQ0 whole entry): T1 sequence (Q9UNQ0 whole entry)
Nature of the data set: Activation of ABCG2 (unknown origin) ATPase activity expressed in baculovirus infected high five cell membranes assessed as protein Vmax at 0.5 uM by ascorbic acid/ammonia molybdate reaction-based colorimetric analysis relative to basal control. As to conditions: read-out: Vmax. The method in brief: as §1

A short description of data set [7]: Cytotoxicity against MDCK2 cells assessed as cell growth inhibition after 72 hrs by MTT assay. Type of data set: cell-based, Canis lupus familiaris, MDCK-II. As to conditions: dog.
Data set [8] concerns the target T2, ABCG2. Kind of data set: Inhibition of recombinant human GFP-fused ABCG2 expressed in MDCK2 cells assessed as reduction in Hoechst 33342 efflux at […] preincubated for 30 mins followed by Hoechst 33342 addition measured immediately at 60 sec time interval for 120 mins by fluorescence assay relative to Ko143. As to conditions: MDCK2 cells expressing recombinant GFP-fused human ABCG2, probe Hoechst 33342, read-out: Imax. The class given is cell-based.

The target in data set [9] is T2, ABCG2. Nature of the data set: Activation of ABCG2 (unknown origin) ATPase activity expressed in baculovirus infected high five cell membranes assessed as protein Vmax at 35 uM by ascorbic acid/ammonia molybdate reaction-based colorimetric analysis relative to basal control. As to conditions: read-out: Vmax. Summed up: as §1

On to `FC(F)(F)c1cccc(Nc2nc(-c3ccncc3)nc3ccccc23)c1`, for which, in data set [1], the “inhibition (INH)” value is reported as “Active”. Besides, the TI in data set [2] was found to be 58.3. For the same compound, the 50% growth inhibitory concentration (GI50) at 72 h in data set [3] turned out to be 12.6 µM; in data set [7], 12.3 µM. Further, in [4], the IC50 is 0.216 µM. In data set [5], this compound yielded a Ki of 28 µM. Further, the Emax at 0.5 µM on ABCG2 [6] turned out to be 155%. Moreover, the Emax at 2 h at ABCG2 [8] was in the range of 80 to 110%. Further, the Emax at 35 µM on ABCG2 [9] was 25%.

Source of the values: ChEMBL document CHEMBL4014315 (J Med Chem, 2017).
